Data reported in ChEMBL document CHEMBL2203264, “Optimization of imidazo[4,5-b]pyridine-based kinase inhibitors: identification of a dual FLT3/Aurora kinase inhibitor as an orally bioavailable preclinical development candidate for the treatment of acute myeloid leukemia” (J Med Chem, 2012).
Activity calls are given as the source filed them. No cut-off for these calls is given here.

Key:
[1] = target: Platelet-derived growth factor receptor beta (Homo sapiens) (UniProt P09619); assay: Inhibition of PDGFRB at 1 uM
Chain of Platelet-derived growth factor receptor beta (Homo sapiens) (P09619 whole entry): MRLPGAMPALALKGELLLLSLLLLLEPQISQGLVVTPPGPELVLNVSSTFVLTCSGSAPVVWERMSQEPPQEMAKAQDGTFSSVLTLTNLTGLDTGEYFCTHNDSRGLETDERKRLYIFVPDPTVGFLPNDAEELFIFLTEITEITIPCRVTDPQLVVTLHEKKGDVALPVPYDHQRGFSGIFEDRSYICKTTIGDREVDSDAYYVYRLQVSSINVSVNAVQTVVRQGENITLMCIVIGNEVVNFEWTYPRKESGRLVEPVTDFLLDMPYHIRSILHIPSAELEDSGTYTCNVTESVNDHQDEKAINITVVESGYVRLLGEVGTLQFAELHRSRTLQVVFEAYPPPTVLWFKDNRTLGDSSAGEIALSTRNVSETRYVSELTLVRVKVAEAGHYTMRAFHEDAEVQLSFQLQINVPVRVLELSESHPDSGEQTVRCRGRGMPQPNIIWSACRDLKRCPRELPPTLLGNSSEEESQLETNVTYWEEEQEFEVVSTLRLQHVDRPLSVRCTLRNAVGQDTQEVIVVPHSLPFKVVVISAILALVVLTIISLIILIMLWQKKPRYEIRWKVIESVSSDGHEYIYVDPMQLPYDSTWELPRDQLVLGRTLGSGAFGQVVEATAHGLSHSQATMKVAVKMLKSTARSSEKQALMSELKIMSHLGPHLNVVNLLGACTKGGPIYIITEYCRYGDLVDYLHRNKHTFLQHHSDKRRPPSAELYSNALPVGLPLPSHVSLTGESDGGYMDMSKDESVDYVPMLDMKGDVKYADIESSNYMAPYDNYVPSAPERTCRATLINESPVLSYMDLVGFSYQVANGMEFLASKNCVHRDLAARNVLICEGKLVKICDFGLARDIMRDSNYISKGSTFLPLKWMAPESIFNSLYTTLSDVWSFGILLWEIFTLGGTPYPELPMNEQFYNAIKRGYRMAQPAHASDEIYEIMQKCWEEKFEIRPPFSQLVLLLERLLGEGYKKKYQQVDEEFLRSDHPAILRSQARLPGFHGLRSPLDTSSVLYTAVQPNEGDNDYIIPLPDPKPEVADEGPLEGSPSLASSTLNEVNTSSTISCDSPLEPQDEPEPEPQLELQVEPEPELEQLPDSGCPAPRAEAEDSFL
How it was run: (§1)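 KINOMEScan competition-binding panel of 442 kinases (386 nonmutant) tested at 1 μM. Binding is read as percent of control ligand competition; <10% of control counts as a hit for the S(10) score.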

[2] = target: Vascular endothelial growth factor receptor 1 (Homo sapiens) (UniProt P17948); assay: Inhibition of FLT1 at 1 uM; how it was run: as §1
Chain of Vascular endothelial growth factor receptor 1 (Homo sapiens) (P17948 whole entry): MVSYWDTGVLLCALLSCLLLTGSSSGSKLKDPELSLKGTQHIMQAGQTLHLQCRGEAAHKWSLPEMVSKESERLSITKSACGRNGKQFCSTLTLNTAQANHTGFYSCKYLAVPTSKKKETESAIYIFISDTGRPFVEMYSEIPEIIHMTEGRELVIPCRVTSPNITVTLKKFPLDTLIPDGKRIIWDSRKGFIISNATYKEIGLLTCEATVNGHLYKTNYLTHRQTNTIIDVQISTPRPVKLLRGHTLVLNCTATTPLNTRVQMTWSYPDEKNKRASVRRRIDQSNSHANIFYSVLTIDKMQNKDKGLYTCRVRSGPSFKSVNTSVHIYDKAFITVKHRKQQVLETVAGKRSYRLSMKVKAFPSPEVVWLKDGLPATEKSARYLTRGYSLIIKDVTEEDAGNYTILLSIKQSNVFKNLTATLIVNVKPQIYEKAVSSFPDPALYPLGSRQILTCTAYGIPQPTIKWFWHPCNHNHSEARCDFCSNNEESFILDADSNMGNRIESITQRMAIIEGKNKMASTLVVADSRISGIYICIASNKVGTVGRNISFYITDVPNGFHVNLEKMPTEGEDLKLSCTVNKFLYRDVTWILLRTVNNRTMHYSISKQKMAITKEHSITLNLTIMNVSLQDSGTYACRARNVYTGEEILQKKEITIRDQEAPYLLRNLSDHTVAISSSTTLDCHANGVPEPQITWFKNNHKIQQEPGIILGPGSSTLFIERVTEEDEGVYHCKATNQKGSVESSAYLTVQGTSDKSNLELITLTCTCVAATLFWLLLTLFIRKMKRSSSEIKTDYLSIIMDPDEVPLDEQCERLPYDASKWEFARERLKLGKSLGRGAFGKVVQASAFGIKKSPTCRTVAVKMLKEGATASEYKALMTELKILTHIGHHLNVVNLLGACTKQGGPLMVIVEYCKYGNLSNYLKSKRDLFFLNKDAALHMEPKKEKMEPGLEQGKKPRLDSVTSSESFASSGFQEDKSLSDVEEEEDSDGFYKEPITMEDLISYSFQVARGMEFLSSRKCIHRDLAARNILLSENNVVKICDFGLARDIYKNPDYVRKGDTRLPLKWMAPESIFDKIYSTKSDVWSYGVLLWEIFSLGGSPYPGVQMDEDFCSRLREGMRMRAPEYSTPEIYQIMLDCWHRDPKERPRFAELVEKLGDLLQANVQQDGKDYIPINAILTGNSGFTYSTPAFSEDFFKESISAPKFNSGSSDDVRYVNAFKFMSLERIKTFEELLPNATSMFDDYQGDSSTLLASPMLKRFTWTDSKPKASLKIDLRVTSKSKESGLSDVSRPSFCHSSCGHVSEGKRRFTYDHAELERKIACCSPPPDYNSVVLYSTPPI

[3] = system: Mus musculus; assay: Inhibition of Stat5 phosphorylation at Y694 in tumor of human MV4-11 cells xenografted CrTacNCr-Fox1(nu) athymic mouse at 50 to 100 mg/kg, po bid for 4 days measured after 2 hrs post final dose; type: functional, organism-based
How it was run: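 MV4-11 xenograft-bearing athymic mice dosed orally at 50 or 100 mg/kg twice daily for 4 days, starting 17 days after implantation. Tumors harvested 2 h after the final dose. Western blotting for phospho-histone H3 (S10) and phospho-Stat5 (Y694), with total histone H3, total Stat5 and GAPDH as loading controls.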

[4] = system: MV4-11; assay: Antitumor activity against human MV4-11 cells xenografted in CrTacNCr-Fox1(nu) athymic mouse assessed as tumor growth inhibition at 50 mg/kg, po bid administered 10 days post implantation daily for 7 days measured after 11 days; type: functional; set-up: scale not given: the % may be the effect or the level left
How it was run: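 Female adult CrTacNcr-Fox1(nu) athymic mice, s.c. 10^7 FLT3-ITD-positive MV4-11 cells; treatment began at 10 days (mean tumor volume at least 100 mm^3). Oral 50 or 100 mg/kg in 10% DMSO, 20% PEG 400, 5% Tween 80, 65% water, or vehicle alone; n = 5 per group. Dosed twice daily for 7 days, then once daily for 4 days; study ended day 60.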

[5] = system: Mus musculus; assay: Toxicity in CrTacNCr-Fox1(nu) athymic mouse assessed as adverse condition at 50 to 100 mg/kg, po administered 10 days post implantation daily for 7 days; type: organism-based; set-up: dose 50-100 mg/kg, route oral; details: in vivo
[6] = system: Mus musculus; assay: Toxicity in CrTacNCr-Fox1(nu) athymic mouse assessed as body weight loss at 50 to 100 mg/kg, po administered 10 days post implantation daily for 7 days; type: organism-based; set-up: dose 50-100 mg/kg, route oral; details: in vivo
[7] = system: MV4-11; assay: Antitumor activity against human MV4-11 cells xenografted in po dosed CrTacNCr-Fox1(nu) athymic mouse assessed as tumor growth inhibition administered 10 days post implantation twice daily for 7 days; type: functional, organism-based
How it was run: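 Female adult athymic nude mice implanted subcutaneously with 10^7 FLT3-ITD-positive MV4-11 cells; treatment started 10 days after implantation, once mean tumor volume was at least 100 mm^3. Oral dosing at 50 or 100 mg/kg (n = 5 per group), twice daily for 7 days, then once daily for a further 4 days. Vehicle: 10% DMSO, 20% PEG 400, 5% Tween 80, 65% water. Tumor volume followed to day 60.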

[8] = Oral bioavailability in Sprague-Dawley rat at 5 mg/kg; type: ADME, organism-based; details: in vivo
How it was run: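 Female Sprague-Dawley rats, 5 mg/kg. Oral vehicle 10% DMSO, 5% Tween 80, 20% PEG400 in water; iv vehicle 10% DMSO, 5% Tween 20, 85% saline, 0.3% 1 M HCl. Serial tail-vein plasma at 15, 30 min and 2, 4, 6, 24 h. Methanol precipitation with olomoucine internal standard, then LC-MS (C18 BEH, positive ESI MRM).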

[9] = AUC (infinity) in Sprague-Dawley rat at 5 mg/kg, iv; type: ADME, organism-based; set-up: time infinity, dose 5 mg/kg, route intravenous; details: plasma
How it was run: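 Female Sprague–Dawley rats dosed iv at 5 mg/kg in 10% DMSO, 5% Tween 20, 85% saline, 0.3% 1 M HCl. Serial tail-vein bleeds at 15, 30 min and 2, 4, 6, 24 h. Plasma was methanol-precipitated with olomoucine internal standard, then analysed by LC–MS (positive ESI MRM).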

[10] = Clearance in Sprague-Dawley rat at 5 mg/kg, iv; type: ADME, organism-based; set-up: dose 5 mg/kg, route intravenous; details: in vivo
How it was run: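 Female Sprague–Dawley rats given 5 mg/kg iv in 10% DMSO, 5% Tween 20, 85% saline, 0.3% 1 M HCl. Serial tail vein bleeds at 15 and 30 min and 2, 4, 6, 24 h; plasma protein-precipitated with methanol with olomoucine internal standard; drug quantified by LC–MS (positive ESI MRM). Clearance given as L/h and mL/min/kg.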

[11] = system: Caco-2; assay: Permeability across human Caco2 cells; type: ADME, cell-based
[12] = target: T1, Cytochrome P450 2A6 (Homo sapiens, UniProt P11509); assay: Inhibition of human liver microsome CYP2A6 by LC-MS-MS analysis; type: ADME
T1 sequence (P11509 whole entry): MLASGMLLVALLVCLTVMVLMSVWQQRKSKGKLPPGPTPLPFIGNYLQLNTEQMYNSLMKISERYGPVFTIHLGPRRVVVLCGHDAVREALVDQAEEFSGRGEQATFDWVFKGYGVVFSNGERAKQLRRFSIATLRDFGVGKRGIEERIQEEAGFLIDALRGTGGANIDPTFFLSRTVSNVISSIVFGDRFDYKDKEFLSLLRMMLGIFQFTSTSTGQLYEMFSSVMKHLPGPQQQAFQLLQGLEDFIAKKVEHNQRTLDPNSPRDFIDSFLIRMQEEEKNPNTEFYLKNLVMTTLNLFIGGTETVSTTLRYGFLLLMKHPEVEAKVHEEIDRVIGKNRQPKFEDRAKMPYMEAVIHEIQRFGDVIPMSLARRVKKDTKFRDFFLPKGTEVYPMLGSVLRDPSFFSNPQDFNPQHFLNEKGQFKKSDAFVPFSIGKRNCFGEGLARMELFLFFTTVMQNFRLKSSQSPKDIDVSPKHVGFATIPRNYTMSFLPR
How it was run: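 Pooled human liver microsomes (50 donors) at 0.5 mg/mL protein, incubated for 10 min with isoform-selective probe substrates. Metabolite formation was detected by LC–MS/MS with positive ESI.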

[13] = target: Voltage-gated inwardly rectifying potassium channel KCNH2 (Homo sapiens, UniProt Q12809); assay: Inhibition of human ERG by whole-cell voltage clamping
Chain of Voltage-gated inwardly rectifying potassium channel KCNH2 (Q12809 whole entry): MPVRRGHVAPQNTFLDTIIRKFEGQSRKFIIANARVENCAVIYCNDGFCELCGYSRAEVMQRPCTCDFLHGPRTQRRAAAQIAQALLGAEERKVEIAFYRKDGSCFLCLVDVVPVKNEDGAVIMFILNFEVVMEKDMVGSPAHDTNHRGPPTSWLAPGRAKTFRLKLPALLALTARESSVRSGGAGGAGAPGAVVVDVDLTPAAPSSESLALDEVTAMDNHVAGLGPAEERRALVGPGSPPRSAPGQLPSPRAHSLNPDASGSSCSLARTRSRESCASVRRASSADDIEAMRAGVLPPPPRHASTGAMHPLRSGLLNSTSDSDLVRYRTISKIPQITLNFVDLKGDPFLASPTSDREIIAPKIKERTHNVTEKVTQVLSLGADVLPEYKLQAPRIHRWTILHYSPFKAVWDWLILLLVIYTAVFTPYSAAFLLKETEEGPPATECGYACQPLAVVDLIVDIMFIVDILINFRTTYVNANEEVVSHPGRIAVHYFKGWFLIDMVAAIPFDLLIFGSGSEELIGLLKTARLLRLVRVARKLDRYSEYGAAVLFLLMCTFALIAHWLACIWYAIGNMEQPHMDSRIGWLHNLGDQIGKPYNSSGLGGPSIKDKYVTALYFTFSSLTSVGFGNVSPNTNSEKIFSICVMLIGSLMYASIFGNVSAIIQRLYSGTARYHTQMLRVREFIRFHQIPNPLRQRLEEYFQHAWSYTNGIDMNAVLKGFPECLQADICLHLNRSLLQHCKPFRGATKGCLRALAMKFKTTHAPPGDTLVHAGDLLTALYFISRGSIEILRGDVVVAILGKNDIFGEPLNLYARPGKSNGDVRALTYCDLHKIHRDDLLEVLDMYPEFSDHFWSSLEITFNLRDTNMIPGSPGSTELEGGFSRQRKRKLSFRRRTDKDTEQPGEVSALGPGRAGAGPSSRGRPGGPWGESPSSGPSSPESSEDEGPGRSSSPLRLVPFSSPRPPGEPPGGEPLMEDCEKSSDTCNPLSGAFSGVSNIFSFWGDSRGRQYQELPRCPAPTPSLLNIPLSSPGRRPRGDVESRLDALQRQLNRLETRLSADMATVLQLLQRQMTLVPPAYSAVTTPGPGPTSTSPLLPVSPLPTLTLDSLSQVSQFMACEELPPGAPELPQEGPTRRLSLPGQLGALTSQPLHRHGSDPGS
How it was run: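 hERG tail current measured by whole-cell voltage clamp (Cyprotex) to obtain an IC50. Single-point screens were a separate high-throughput cell-based electrophysiology assay at 10 μM, with 0.3% DMSO vehicle and 1 μM cisapride as controls.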

## Cc1nn(C)cc1-c1nc2c(N3CCN(Cc4ccc(Cl)cc4)CC3)c(Cl)cnc2[nH]1 [MOBINITINIB]
[1]
  inhibition: 4%
[2]
  inhibition: 0.3%
[3]
  inhibition: Active
[4]
  Activity: 42%
[5]
  Activity: Non-toxic
[6]
  Activity: Non-toxic
[7]
  TGI: Dose-dependent effect
[8]
  bioavailability: 79%
[9]
  AUC(0-inf): 39.9 µM·h
[10]
  clearance: 0.95 mL/min
[11]
  permeability: 18.6 ×10⁻⁶ cm/s
[12]
  IC50: > 10 µM
[13]
  IC50: > 25 µM
